rRNA inh HTS: inhibitors of bacterial rRNA selective over humanized ribosomes; actives 1.6% (n = 350,000); AID 720706; E. coli WT GFP vs humanized-ribosome RFP mutants, fluorescence, 24 h; stronger effect = lower value; DMSO median 0, no signal -100; GFP signal change (wild-type ribosome), % (no concentration beside the values);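 active = significant combined selectivity score with lowered wild-type GFP, culture density cut under 30%, mutant RFP and density less affected; inactive = any of these conditions unmet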
ERp5 block: inhibitors of human ERp5; inhibition, % at 9.99 µM; ERp5 insulin aggregation, absorbance 650 nm, 90 min; actives 0.05% (n = 350,000); AID 651711;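 active = mean replicate inhibition above about 25%, with every replicate also reaching it, limit read from the data, passing the limit was not always enough; inconclusive = only one of those two criteria met; inactive = neither criterion met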
FN deposition inh: fibronectin deposition inhibition; AH1F fibroblasts, Alexa488-fibronectin deposition fluorescence, overnight; AID 743247; inhibition, % at 12.6 µM; actives 0.086% (n = 350,000);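 active = mean inhibition across replicates of 30% or more, regardless of how many single replicates reach that level; inconclusive = mean under 30% yet at least half of replicates reach 30%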
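Assay system: AH1F fibroblasts / Quantity: 10000 cells per well / Medium: DMEM plus 2% serum, read in PBS / Reagent: labelled fibronectin 24 nM / Dosing: single dose, pinned / Times: 1 h cell attachment, overnight exposure to compound and label / Signal: fluorescence, ex 485 nm, em 525 nm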
Env fusion inh: blocks HIV Env-driven cell-cell fusion. HeLa-JRFL Env/CEM21 cell fusion, luciferase. AID 651610. inhibition, % at 12.3 µM. actives 1.1% (n = 360,000);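 active = mean replicate inhibition score of at least 50 and every replicate individually at or above 50; inconclusive = only one of the two criteria met; inactive = mean below 50 and not all replicates reaching 50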
PDI turbidity: PDI (human) enzyme inhibition | actives 0.052% (n = 350,000) | PDI insulin aggregation turbidity, A650, 90 min | inhibition, % at 10 µM;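 active = mean inhibition across replicates of 30% or more, whatever share of single replicates reach that level; inconclusive = mean inhibition below 30% while every single replicate reaches 30%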
Target sequence (P07237 whole entry, looked up): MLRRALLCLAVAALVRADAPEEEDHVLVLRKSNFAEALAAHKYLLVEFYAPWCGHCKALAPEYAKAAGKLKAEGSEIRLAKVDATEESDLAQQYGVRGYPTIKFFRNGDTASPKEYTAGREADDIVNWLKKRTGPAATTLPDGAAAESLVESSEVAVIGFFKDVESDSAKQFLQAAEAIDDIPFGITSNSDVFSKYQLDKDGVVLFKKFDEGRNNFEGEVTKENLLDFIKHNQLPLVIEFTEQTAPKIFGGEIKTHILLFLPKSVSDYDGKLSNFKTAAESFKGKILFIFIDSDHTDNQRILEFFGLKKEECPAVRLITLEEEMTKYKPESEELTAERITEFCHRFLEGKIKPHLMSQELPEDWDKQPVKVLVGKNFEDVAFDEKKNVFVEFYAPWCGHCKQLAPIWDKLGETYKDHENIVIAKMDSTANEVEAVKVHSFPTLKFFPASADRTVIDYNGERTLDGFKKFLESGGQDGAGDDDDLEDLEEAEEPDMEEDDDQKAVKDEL
PvdQ acylase: blocks Pseudomonas aeruginosa PvdQ acylase activity. purified PvdQ acylase, fluorescence plate reader. inhibition, % at 10 µM. actives 0.063% (n = 340,000). AID 488965; in the data active = inhibition above about 30%, passing the limit was not always enough; inconclusive = no clear call, values can overlap the other calls
Of the large screens only hits and unclear results are named; the others gave an inactive call; [ ] = remark or other dose. Compounds with a hit are over-represented: about 2.2% of the library has one in this group of screens.

Cc1ccc(NC(=O)COC(=O)c2cc(Cl)ccc2[N+](=O)[O-])c(C)c1	FN deposition inh 30 (no result: rRNA inh HTS)
CC1(C)N=C(N)N=C(N)N1CCCCc1ccccc1	Env fusion inh 75
C[C@@H]1CN([C@H](C)CO)C(=O)c2cc(C#Cc3ccccc3F)cnc2O[C@@H]1CN(C)C(=O)C1CCCCC1	none (no result: FN deposition inh, PDI turbidity, PvdQ acylase)
CCc1ccc(S(=O)(=O)/N=C2\C=C(Nc3ccc(C(=O)O)cc3)C(=O)c3ccccc32)cc1	Env fusion inh 73
O=C(Nc1ccccc1Br)C1CCN(S(=O)(=O)c2cccs2)CC1	rRNA inh HTS -16 (no result: FN deposition inh)
Cc1ccc(C(=O)CSc2nnc(COc3cccc4cccnc34)o2)cc1	rRNA inh HTS -32 (no result: FN deposition inh)
COc1ccc(CNC(=O)CN(C)CC(=O)Nc2ccccc2Br)cc1	none
COc1ccc(-c2c3c(nc4sc(C(=O)Nc5cc(C)on5)c(N)c24)CCC3)cc1	none (no result: rRNA inh HTS, ERp5 block, FN deposition inh, Env fusion inh)
CC(=O)N(CCOc1ccccc1)CCOc1ccccc1	rRNA inh HTS -23
CC1CCc2c(sc(NC(=O)CSc3ncn[nH]3)c2C#N)C1 (configuration not stated)	rRNA inh HTS -19, Env fusion inh 65
O=C(Nc1ccc(-c2nc3ccccc3o2)cc1)c1cc(-n2cnnc2)ccc1Cl	Env fusion inh 58 (no result: rRNA inh HTS, ERp5 block)
CO[C@@H]1CN(C)C(=O)c2ccc(NC(=O)Nc3ccccc3)cc2OC[C@@H](C)NC[C@@H]1C	none (no result: Env fusion inh, PDI turbidity, PvdQ acylase)
COc1ccc(S(=O)(=O)N(C)C[C@H]2Oc3c(NC(=O)NC4CCCCC4)cccc3C(=O)N([C@@H](C)CO)C[C@H]2C)cc1	none (no result: Env fusion inh, PDI turbidity, PvdQ acylase)
CN(C[C@H](c1ccccc1)N(C[C@H](Cc1ccccc1)N(CCc1ccccc1)N=O)N=O)N=O	none
CCCC#Cc1cnc2c(c1)C(=O)N([C@H](C)CO)C[C@@H](C)[C@@H](CN(C)C(=O)CN1CCOCC1)O2	none (no result: Env fusion inh, PDI turbidity, PvdQ acylase)
CO[C@@H]1CN(C)C(=O)c2ccc(NC(=O)c3ccccc3)cc2OC[C@@H](C)N(C(=O)C2CC2)C[C@H]1C	none (no result: Env fusion inh, PDI turbidity, PvdQ acylase)
CC1CCN(CCOCCOc2ccc(Cl)cc2Br)CC1	rRNA inh HTS -29.5 (no result: FN deposition inh, Env fusion inh)
Cc1ccc(S(=O)(=O)/N=C2\C=C(Nc3cccc(C(=O)O)c3)C(=O)c3ccccc32)cc1	none
CC(C)C[C@@]12C(=O)N(c3cccc(F)c3)C(=O)N1[C@H](c1ccc(Br)cc1)[C@@H]1C(=O)N(C(C)(C)C)C(=O)[C@@H]12	Env fusion inh 69 (no result: rRNA inh HTS, ERp5 block)
COC(=O)c1ccc(COc2ccc3c(c2)CCC3)o1	rRNA inh HTS -24
COc1ccc(-c2c(C)nn3c(N4CCN(Cc5ccccc5)CC4)cc(C)nc23)cc1OC	none
CCN(CC)S(=O)(=O)c1ccc(NC2c3ccccc3C(=O)N2Cc2ccc3c(c2)OCO3)cc1 (configuration not stated)	Env fusion inh 67.2 (no result: PDI turbidity)
Cc1cc(NC(=O)CSc2nc3ccccc3c(=O)n2Cc2ccc(F)cc2)no1	none (no result: rRNA inh HTS, ERp5 block)
Brc1ccc(CNc2ccc3ncccc3c2)cc1	rRNA inh HTS -29
CC(C)C(=O)Nc1cccc(COc2ccc(CN(Cc3ccccc3)C(=O)OC(C)(C)C)cc2)c1	Env fusion inh 58
CC(C)(C)c1ccc(C(=O)N2CCCCCC2=O)cc1	Env fusion inh 91.2 (no result: rRNA inh HTS, ERp5 block)
COCCNC(=S)N(C)[C@H]1C[C@H]2c3[nH]c4cccc(-c5ccccc5)c4c3CCN2C(=O)[C@H]1[C@H](C)O	Env fusion inh 59 (no result: PDI turbidity, PvdQ acylase)
COc1cc(/C=N/Nc2cccc3cccnc23)cc(OC)c1O	rRNA inh HTS -26
O=S(=O)(NCc1cc(-c2ccccc2)no1)c1ccccc1	rRNA inh HTS -23
CCOC(=O)C1=C(c2ccccc2)NC(=O)NC1c1ccc(O)c(OCC)c1 (configuration not stated)	none
C[C@@H](NC(=O)[C@H]1[C@H](CO)[C@H]2Cn3c(cccc3=O)[C@H]2N1CC1CCCCC1)c1ccccc1	none (no result: FN deposition inh, Env fusion inh, PDI turbidity, PvdQ acylase)
Brc1cccc(CNCc2ccncc2)c1	none
COc1cccc(NC(=O)c2cnn(-c3ccccc3)c2C)c1	none
CC1CN(c2nc3ccccc3nc2C(C#N)C(=O)OC2CCCCC2)CC(C)O1 (configuration not stated)	Env fusion inh 59 (no result: rRNA inh HTS, ERp5 block, FN deposition inh)
CCCc1nn(-c2cc(Cl)ccc2OC)c2c1C(=O)CCC2	none
O=C1C=C(Nc2ccccc2)c2ccccc2C1=O	none
CC1Cc2ccccc2N1c1ncnc(N)c1[N+](=O)[O-] (configuration not stated)	Env fusion inh 65 (no result: FN deposition inh)
Cc1ccc(-c2cnc3c(c2)C(=O)N([C@@H](C)CO)C[C@H](C)[C@@H](CN(C)C(=O)c2cccnc2)O3)cc1	none (no result: FN deposition inh, PDI turbidity, PvdQ acylase)
CCn1nc(NS(=O)(=O)c2ccccc2[N+](=O)[O-])c2cc3ccc(C)cc3nc21	none (no result: rRNA inh HTS, ERp5 block, FN deposition inh, Env fusion inh)
O=C(/C=C/c1ccc(O)cc1)c1ccc(O)cc1O	PDI turbidity 41.0
Cc1nc(N/N=C/c2ccccn2)sc1C	Env fusion inh 106.9 (no result: PDI turbidity, PvdQ acylase)
CC(c1ccccc1)n1c(Cn2ncc3ccccc3c2=O)n[nH]c1=S (configuration not stated)	none
COc1ccc(C2=NN(C(=O)CN3CCCCC3)C(c3ccc(C)cc3)C2)cc1 (configuration not stated)	none
Fc1ccc(CNCc2cccc(Br)c2)cc1	PvdQ acylase 31
COC(=O)C1=CN(Cc2ccc(F)cc2)C=C(C(=O)OC)C1c1cc(OC)c(OC)c(OC)c1	rRNA inh HTS -24.4
CS(=O)(=O)c1ccc(S(=O)(=O)NCC2CCN(C(=O)C(=O)c3cc4ccccc4o3)CC2)cc1	Env fusion inh inconclusive (no result: PDI turbidity, PvdQ acylase)
Cc1ccc(S(=O)(=O)N2C/C=C\CN(S(=O)(=O)c3ccccc3Br)CC2)cc1	none
Cc1ccc2nc3n(c(=O)c2c1)-c1ncccc1C(=O)NC3Cc1ccc(O)cc1 (configuration not stated)	PDI turbidity 37 (no result: Env fusion inh, PvdQ acylase)
O=S(=O)(c1ccccc1)N1C[C@H]2[C@@H](c3ccccc31)[C@H](CO)N2Cc1ccc(F)cc1	none (no result: FN deposition inh, Env fusion inh, PDI turbidity, PvdQ acylase)
Cc1ccc(S(=O)(=O)N(C)C[C@H]2Oc3ncc(Br)cc3C(=O)N([C@@H](C)CO)C[C@@H]2C)cc1	Env fusion inh 77[16.7 µM] (no result: FN deposition inh, PDI turbidity, PvdQ acylase)
CCCCCn1c(C(C)NC(=O)CCC)nc2ccccc21 (configuration not stated)	Env fusion inh 74.5 (no result: rRNA inh HTS, PDI turbidity)
C[C@@H]1CN([C@@H](C)CO)C(=O)c2cc(C#CC3CCCC3)cnc2O[C@H]1CN(C)C(=O)Cc1ccccn1	none (no result: FN deposition inh, PDI turbidity, PvdQ acylase)
Cc1ccc(-n2nc(C)c(Sc3ccccc3[N+](=O)[O-])c2N)cc1	rRNA inh HTS -42
O=[N+]([O-])c1cc(C(F)(F)F)cc([N+](=O)[O-])c1NCCNC(=S)Nc1ccc(Cl)c(Cl)c1	Env fusion inh 57
COCCNC(=S)N1CCN(c2nc(-c3ccc(Cl)cc3)cs2)CC1	none
COc1ccc(NC(=O)Nc2ccc3c(c2)[C@H]2C[C@H](CC(=O)NCCc4ccccc4)O[C@@H](CO)[C@H]2O3)cc1	Env fusion inh inconclusive (no result: FN deposition inh, PDI turbidity, PvdQ acylase)
O=S(=O)(c1ccccc1F)N1CC[C@@H]2[C@H]1c1cc(-c3cccc(F)c3)ccc1N[C@@H]2CO	FN deposition inh 64 (no result: ERp5 block, Env fusion inh, PDI turbidity, PvdQ acylase)
CCCCn1c(SCC(=O)Nc2nnc(C(C)C)s2)nc2c1c(=O)n(C)c(=O)n2C	Env fusion inh 55 (no result: rRNA inh HTS, ERp5 block)

Screening results: PubChem, Broad Institute
